ChEMBL document CHEMBL3244368, “[3-(1,4-Cyclohexadienyl)-L-alanine,8-lysine]vasopressin: synthesis and some pharmacological properties” (J Med Chem, 1979)
Starred links: 1 amine or outer side, 2 acyl side, 3 side chain; linkers in the order of their positions; H or OH if unused. Positions of bridges follow the written chain, without caps; N, C: chain ends. Non-standard residues stand in square brackets, D forms with d. Residues, ends and D or L forms follow the SMILES beside them. X1 = O=C([C@H](CC1=CCC=CC1)N[*:1])[*:2]; 2Thi = N[C@@H](Cc1cccs1)C(=O)O

Assays:
[1] = Oxytocic activity in isolated rat uterus strips in Mg2+-free van Dyke-Hastings solution
[2] = test system: Rattus norvegicus; assay: Antidiuretic activity in iv dosed water loaded rat; assay type: functional, Urine
How it was run: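 Water-loaded rats under ethanol anesthesia, peptide given intravenously. Potency referenced to the USP Posterior Pituitary Reference Standard.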

[3] = species: Gallus gallus; assay: Vasodepressor activity in chicken; assay type: functional
[4] = species: Rattus norvegicus; assay: Vasopressor activity in phenoxybenzamine-treated rat; assay type: functional
How it was run: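 Phenoxybenzamine-treated rats under urethane anesthesia. Potency referenced to the USP Posterior Pituitary Reference Standard.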

[5] = Stability of the compound in potassium phosphate buffer at pH 7 assessed as hydrolysis by measuring DiHPe level in presence of alpha-amylase preparation and cyclohexadiene
[6] = Stability of the compound in potassium phosphate buffer at pH 7 assessed as hydrolysis by measuring Phe level in presence of alpha-amylase preparation and cyclohexadiene
[7] = Stability of the compound in 0.2 M potassium phosphate buffer at […] assessed as hydrolysis by measuring Tyr level in presence of alpha-amylase preparation and cyclohexadiene; assay type: ADME
How it was run: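 Aspergillus oryzae α-amylase preparation, 1 mg per 0.9 µmol peptide, in potassium phosphate buffer pH 7, with 1,4-cyclohexadiene (10 µL) and toluene, under N2, 37 °C, 17 h. Adjusted to pH 2.2 for amino acid analysis. Phe from a control of constituent amino acids plus enzyme subtracted to give Phe in residue 3.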

[8] = Stability of the compound in 0.2 M potassium phosphate buffer at pH 7.7 assessed as hydrolysis by measuring Gly level in presence of alpha-amylase preparation; assay type: ADME
[9] = Stability of the compound in 0.2 M potassium phosphate buffer at pH 7.7 assessed as hydrolysis by measuring Tyr level in presence of alpha-amylase preparation; assay type: ADME
[10] = Stability of the compound in 0.2 M potassium phosphate buffer at pH 7.7 assessed as hydrolysis by measuring Ile/Phe + DiHPe level in presence of alpha-amylase preparation; assay type: ADME
[11] = Stability of the compound in 0.2 M potassium phosphate buffer at pH 7.7 assessed as hydrolysis by measuring Leu/Lys level in presence of alpha-amylase preparation; assay type: ADME
[12] = Stability of the compound in 0.2 M potassium phosphate buffer at pH 7.7 assessed as hydrolysis by measuring Asn/Gln level in presence of alpha-amylase preparation; assay type: ADME
[13] = Stability of the compound in 0.2 M potassium phosphate buffer at pH 7.7 assessed as hydrolysis by measuring Gly level in presence of pronase; assay type: ADME
How it was run: (§1)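 Pronase digest in 0.2 M potassium phosphate buffer, pH 7.7, substrate:enzyme 5:1. Half the enzyme added at start and half after 18 h at 37 °C, then incubated 4 h more. Released amino acids quantified by amino acid analysis.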

[14] = Stability of the compound in 0.2 M potassium phosphate buffer at pH 7.7 assessed as hydrolysis by measuring Tyr level in presence of pronase; assay type: ADME
How it was run: as §1

[15] = Stability of the compound in 0.2 M potassium phosphate buffer at pH 7.7 assessed as hydrolysis by measuring Asn/Gln level in presence of pronase; assay type: ADME
How it was run: as §1

[16] = Stability of the compound in 0.2 M potassium phosphate buffer at pH 7.7 assessed as hydrolysis by measuring Leu/Lys level in presence of pronase; assay type: ADME
How it was run: as §1

[17] = Stability of the compound in 0.2 M potassium phosphate buffer at pH 7.7 assessed as hydrolysis by measuring Ile/Phe + DiHPe level in presence of pronase; assay type: ADME
How it was run: as §1

| Compound | Activity [1] [U/mg] | Activity [2] [U/mg] | Activity [3] [U/mg] | Activity [4] [U/mg] | Drug degradation [5] [mol%] | Drug degradation [6] [mol%] | Drug degradation [7] [mol%] | Drug degradation [8] [mol%] | Drug degradation [9] [mol%] | Drug degradation [10] [mol%] | Drug degradation [11] [mol%] | Drug degradation [12] [mol%] | Drug degradation [13] [mol%] | Drug degradation [14] [mol%] | Drug degradation [15] [mol%] | Drug degradation [16] [mol%] | Drug degradation [17] [mol%] |
| --- | --- | --- | --- | --- | --- | --- | --- | --- | --- | --- | --- | --- | --- | --- | --- | --- | --- |
| NCCCC[C@H](NC(=O)[C@@H]1CCCN1C(=O)[C@@H]1CSSC[C@H](N)C(=O)N[C@@H](Cc2ccc(O)cc2)C(=O)N[C@@H](Cc2cccs2)C(=O)N[C@@H](CCC(N)=O)C(=O)N[C@@H](CC(N)=O)C(=O)N1)C(=O)NCC(N)=O (H-CY[2Thi]QNCPKG-NH2; disulfide 1-6) | 19 | 332 | 87 | 243 |  |  |  |  |  |  |  |  |  |  |  |  |  |
| NCCCC[C@H](NC(=O)[C@@H]1CCCN1C(=O)[C@@H]1CSSC[C@H](N)C(=O)N[C@@H](Cc2ccc(O)cc2)C(=O)N[C@@H](CC2=CCC=CC2)C(=O)N[C@@H](CCC(N)=O)C(=O)N[C@@H](CC(N)=O)C(=O)N1)C(=O)NCC(N)=O (H-CY[X1]QNCPKG-NH2; disulfide 1-6) | 6 | 125 |  | 129 | 66 | 8.7 | 89 |  |  |  |  |  |  |  |  |  |  |
| CC[C@H](C)[C@@H]1NC(=O)[C@H](Cc2ccc(O)cc2)NC(=O)[C@@H](N)CSSC[C@@H](C(=O)N2CCC[C@H]2C(=O)N[C@@H](CCCNC(=N)N)C(=O)NCC(N)=O)NC(=O)[C@H](CC(N)=O)NC(=O)[C@H](CCC(N)=O)NC1=O [ARGIPRESTOCIN] (H-CYIQNCPRG-NH2; disulfide 1-6) | 114 | 245 | 286 | 243 |  |  |  |  |  |  |  |  |  |  |  |  |  |
| NCCCC[C@H](NC(=O)[C@@H]1CCCN1C(=O)[C@@H]1CSSC[C@H](N)C(=O)N[C@@H](Cc2ccc(O)cc2)C(=O)N[C@@H](Cc2ccccc2)C(=O)N[C@@H](CCC(N)=O)C(=O)N[C@@H](CC(N)=O)C(=O)N1)C(=O)NCC(N)=O [LYPRESSIN] | 5 | 212 | 40 | 258 |  |  |  | 73 | 100 | 113 | 101 |  |  |  |  |  |  |
| CC[C@H](C)[C@@H]1NC(=O)[C@H](Cc2ccc(O)cc2)NC(=O)[C@@H](N)CSSC[C@@H](C(=O)N2CCC[C@H]2C(=O)N[C@@H](CC(C)C)C(=O)NCC(N)=O)NC(=O)[C@H](CC(N)=O)NC(=O)[C@H](CCC(N)=O)NC1=O [OXYTOCIN] |  |  |  |  |  |  |  | 63 | 63 | 72 | 77 | 110 | 36 | 70 | 76 | 60 | 54 |
| N=C(N)NCCC[C@H](NC(=O)[C@@H]1CCCN1C(=O)[C@@H]1CSSC[C@H](N)C(=O)N[C@@H](Cc2ccc(O)cc2)C(=O)N[C@@H](Cc2ccccc2)C(=O)N[C@@H](CCC(N)=O)C(=O)N[C@@H](CC(N)=O)C(=O)N1)C(=O)NCC(N)=O [VASOPRESSIN] | 16 | 429 | 57 | 380 |  |  |  |  |  |  |  |  |  |  |  |  |  |
